The structures appear in SMILES notation. In brackets after ≈: the same amount, converted by molar mass.

The test system of one data set is Staphylococcus aureus. As to the kind of experiment: Antibacterial activity against Staphylococcus aureus ATCC 11632 after 24 hrs by broth microdilution method. Type of data set: functional. To be noted: ATCC 11632, 24 h. The procedure, abridged:
(§1)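 Broth dilution in Mueller-Hinton broth. Tubes inoculated at 10⁵ cfu/mL and incubated 37 °C for 24 h. MIC taken as lowest concentration completely inhibiting growth. Media and media-plus-DMSO growth controls; ciprofloxacin and norfloxacin as reference standards.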

The test system of the next data set is Saccharomyces cerevisiae. As to the kind of experiment: Antifungal activity against Saccharomyces cerevisiae ATCC 9763 after 24 hrs by broth microdilution method. The data set is classed as functional. Particulars: ATCC 9763, 24 h.
A further data set concerns Escherichia coli. The experiment in a line: Antibacterial activity against Escherichia coli ATCC 10536 after 24 hrs by broth microdilution method. Type of data set: functional. Particulars: ATCC 10536, 24 h. The procedure, abridged:
as §1

Data set [1] relates to Mycobacterium tuberculosis. The experiment in a line: Antimycobacterial activity against Mycobacterium tuberculosis H37Rv after 21 days by broth dilution assay. Type of data set: functional. To be noted: 504 h. Put shortly: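 Frozen culture in Middlebrook 7H9 broth with 10% albumin-dextrose-catalase and 0.2% glycerol, thawed and diluted in broth to 10⁵ cfu/mL. Compounds dissolved in DMSO, twofold diluted in broth; final DMSO 1.3%. Tubes inoculated, incubated at 37 °C. Growth compared visually against drug-free and drug- and inoculum-free controls and isoniazid. MIC = lowest concentration inhibiting ≥99% of the starting bacterial population.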

Another data set concerns Pseudomonas aeruginosa. The experiment in a line: Antibacterial activity against Pseudomonas aeruginosa ATCC 10145 after 24 hrs by broth microdilution method. The data set is classed as functional. To be noted: ATCC 10145, 24 h. The procedure, abridged: as §1
A further data set relates to Aspergillus niger. As to the kind of experiment: Antifungal activity against Aspergillus niger ATCC 6275 after 24 hrs by broth microdilution method. Type of data set: functional. To be noted: ATCC 6275, 24 h.
Another data set concerns Bacillus subtilis. The experiment in a line: Antibacterial activity against Bacillus subtilis ATCC 60511 after 24 hrs by broth microdilution method. The data set is classed as functional. Particulars: ATCC 60511, 24 h. Put shortly:
as §1

The subject of another data set is Klebsiella pneumoniae. As to the kind of experiment: Antibacterial activity against Klebsiella pneumoniae ATCC 10031 after 24 hrs by broth microdilution method. The data set is classed as functional. Particulars: ATCC 10031, 24 h. Put shortly:
as §1

The subject of the next data set is Candida tropicalis. The experiment in a line: Antifungal activity against Candida tropicalis ATCC 1369 after 24 hrs by broth microdilution method. The data set is classed as functional. To be noted: ATCC 1369, 24 h.
The subject of the next data set is Enterococcus faecalis. The experiment in a line: Antibacterial activity against Streptococcus faecalis ATCC 14506 after 24 hrs by broth microdilution method. To be noted: ATCC 14506, 24 h. The data set is classed as functional. Put shortly:
as §1

The next data set concerns A549. The experiment in a line: Cytotoxicity against human A549 cells assessed as cell viability at 250 uM by MTT assay. Type of data set: cell-based. To be noted: a549, 250 µM. Put shortly: (§2)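 A549 lung adenocarcinoma cells grown with fetal bovine serum. Compounds held as 10 mM DMSO stocks at −20 °C and diluted in culture medium before treatment (50–250 µM). Viability read by MTT assay against untreated cells and DMSO vehicle control. Two experiments, each with triplicate readings.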

Data set [2] is described as follows: Cytotoxicity against human A549 cells assessed as cell viability at 250 uM by MTT assay relative to control. Particulars: read-out: Activity. Type of data set: cell-based. The procedure, abridged:
as §2

Take `CC(C)c1csc(-c2nnc3n2NC(c2ccc(F)cc2F)S3)n1` (stereo not drawn): the MIC was determined as 8 µg/mL (≈ 21.9 µM) with Staphylococcus aureus; 62.5 µg/mL (≈ 171 µM) in the data set on Saccharomyces cerevisiae; 16 µg/mL (≈ 43.8 µM) against Escherichia coli; 4 µg/mL (≈ 10.9 µM) in data set [1]; 16 µg/mL (≈ 43.8 µM) against Pseudomonas aeruginosa; 31.2 µg/mL (≈ 85.5 µM) in the data set on Aspergillus niger. Moreover, the MIC against Bacillus subtilis was 4 µg/mL (≈ 10.9 µM); against Klebsiella pneumoniae, 31.2 µg/mL (≈ 85.5 µM); in the data set with Candida tropicalis, 125 µg/mL (≈ 342 µM); in the data set with Enterococcus faecalis, 4 µg/mL (≈ 10.9 µM). The Activity result in the data set with A549 is “Toxic”.
As for `COc1ccc(C(=O)Nn2c(-c3nc(C(C)C)cs3)n[nH]c2=S)cc1`, the minimum inhibitory concentration (MIC) against Staphylococcus aureus was 62.5 µg/mL (≈ 166 µM); with Saccharomyces cerevisiae, 4 µg/mL (≈ 10.7 µM); in the data set on Escherichia coli, 8 µg/mL (≈ 21.3 µM); in data set [1] it was 16 µg/mL (≈ 42.6 µM); in the data set with Pseudomonas aeruginosa, 8 µg/mL (≈ 21.3 µM); in the data set on Aspergillus niger, 16 µg/mL (≈ 42.6 µM). Further, the MIC came out at 62.5 µg/mL (≈ 166 µM) against Bacillus subtilis, 16 µg/mL (≈ 42.6 µM) against Klebsiella pneumoniae, 8 µg/mL (≈ 21.3 µM) against Candida tropicalis and 125 µg/mL (≈ 333 µM) in the data set with Enterococcus faecalis. In data set [2], the viability at 250 µM worked out at 50%.
As to `COc1cc(/C=N/n2c(-c3nc(C(C)C)cs3)nn(CN3CCN(C)CC3)c2=S)cc(OC)c1OC`, the MIC in the data set on Staphylococcus aureus worked out at 16 µg/mL (≈ 30.1 µM); against Saccharomyces cerevisiae, 125 µg/mL (≈ 235 µM); against Escherichia coli, 8 µg/mL (≈ 15 µM); in data set [1], 8 µg/mL (≈ 15 µM); in the data set on Pseudomonas aeruginosa, 31.2 µg/mL (≈ 58.8 µM); with Aspergillus niger it was 16 µg/mL (≈ 30.1 µM). Also, the MIC is 4 µg/mL (≈ 7.52 µM) against Bacillus subtilis, 16 µg/mL (≈ 30.1 µM) in the data set on Klebsiella pneumoniae, 62.5 µg/mL (≈ 118 µM) in the data set with Candida tropicalis and 8 µg/mL (≈ 15 µM) with Enterococcus faecalis. Further, the viability at 250 µM in data set [2] was 50%.
